Our source for the Activity and IC50 values is ChEMBL document CHEMBL1158804, “Lupane triterpenoids from Maytenus species” (J Nat Prod, 2005).

One assay concerns Staphylococcus aureus. Put plainly: Antibacterial activity against Staphylococcus aureus ATCC 6538 up to 40 ug/mL by broth microdilution method. It is filed as functional, organism-based. An outline of the steps:
(§1)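 Compounds are dissolved in DMSO. The minimal inhibitory concentration is estimated by broth microdilution.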

For assay [1], the system named is Staphylococcus epidermidis. The assay can be described thus: Antibacterial activity against Staphylococcus epidermidis CECT 232 up to 40 ug/mL by broth microdilution method. It is filed as functional, organism-based. An outline of the steps: as §1
For orientation: In broth dilution the organism is exposed to a series of concentrations in liquid medium.

Assay [2] concerns Staphylococcus saprophyticus. The assay can be described thus: Antibacterial activity against Staphylococcus saprophyticus CECT 235 up to 40 ug/mL by broth microdilution method. It counts as functional, organism-based. An outline of the steps:
as §1

For the next assay, the system named is Enterococcus faecalis. The assay can be described thus: Antibacterial activity against Enterococcus faecalis CECT 795 up to 40 ug/mL by broth microdilution method. It is filed as functional, organism-based. An outline of the steps: as §1
The test system of a further assay is Bacillus subtilis. The assay can be described thus: Antibacterial activity against Bacillus subtilis CECT 39 up to 40 ug/mL by broth microdilution method. It is filed as functional, organism-based. The gist of the method:
as §1

Another assay relates to Bacillus cereus. The assay can be described thus: Antibacterial activity against Bacillus cereus CECT 496 up to 40 ug/mL by broth microdilution method. It is filed as functional, organism-based. The gist of the method: as §1
A further assay deals with Bacillus pumilus. The assay can be described thus: Antibacterial activity against Bacillus pumilus CECT 29 up to 40 ug/mL by broth microdilution method. It is filed as functional, organism-based. The gist of the method: as §1
In another assay the test system is Priestia megaterium. Put plainly: Antibacterial activity against Bacillus megaterium CECT 44 up to 40 ug/mL by broth microdilution method. It is filed as functional, organism-based. The gist of the method:
as §1

Assay [3] relates to Mycolicibacterium smegmatis. Put plainly: Antibacterial activity against Mycobacterium smegmatis CECT 3032 up to 40 ug/mL by broth microdilution method. It counts as functional, organism-based. An outline of the steps:
as §1

For another assay, the system named is Escherichia coli. The assay can be described thus: Antibacterial activity against Escherichia coli CECT 99 up to 40 ug/mL by broth microdilution method. It counts as functional, organism-based. An outline of the steps: as §1
For another assay, the system named is Proteus mirabilis. Put plainly: Antibacterial activity against Proteus mirabilis CECT170 up to 40 ug/mL by broth microdilution method. It is filed as functional, organism-based. An outline of the steps: as §1
Another assay concerns Salmonella. The assay can be described thus: Antibacterial activity against Salmonella sp. CECT 456 up to 40 ug/mL by broth microdilution method. It is filed as functional, organism-based. An outline of the steps:
as §1

The next assay relates to Pseudomonas aeruginosa. Put plainly: Antibacterial activity against Pseudomonas aeruginosa AK 958 up to 40 ug/mL by broth microdilution method. It is filed as functional, organism-based. The gist of the method:
as §1

The test system of another assay is Candida albicans. The assay can be described thus: Antifungal activity against Candida albicans UBC1 up to 40 ug/mL by broth microdilution method. It is filed as functional, organism-based. An outline of the steps:
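The yeast is grown on Sabouraud agar at 37 °C. Compounds are dissolved in DMSO, and the minimal inhibitory concentration is estimated by broth microdilution.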

The subject of the next assay is HeLa. The assay can be described thus: Cytotoxicity against human HeLa cells after 48 hrs by MTT assay. It is filed as functional, cell-based. An outline of the steps: (§2)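 Monolayers are cultured in DMEM with 5% fetal calf serum and 1% penicillin-streptomycin at 37 °C, 5% CO2 and 90% humidity. Exponentially growing cells (2 × 10^4 cells/well) are exposed to a range of compound concentrations for 48 h at 37 °C. Viability is read by colorimetric MTT reduction.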
For orientation: Formazan colour is commonly taken as a measure of viable cells.

The subject of a further assay is HEp-2. Put plainly: Cytotoxicity against human Hep2 cells after 48 hrs by MTT assay. It is filed as functional, cell-based. To be noted: HEp-2, 48 h. An outline of the steps: as §2
A further assay concerns Vero. Put plainly: Cytotoxicity against african green monkey Vero cells after 48 hrs by MTT assay. It is filed as cell-based. To be noted: Chlorocebus sabaeus. The gist of the method: as §2

Calls of active or inactive are those of the source. No cut-off for these calls is given here. Bounds are passed on as bounds.

One may read the IC50 as the concentration that inhibits the measured activity by half. Consider `C=C(C)[C@@H]1CC[C@]2(C)CC[C@]3(C)[C@@H](CC[C@@H]4[C@@]5(C)C=CC(=O)C(C)(C)[C@@H]5CC[C@]43C)[C@@H]12` [GLOCHIDONE], for which the outcome (with Staphylococcus aureus; in [1]; in [2]; with Enterococcus faecalis; with Bacillus subtilis; with Bacillus cereus) was inactive. The outcome (in the assay with Bacillus pumilus; with Priestia megaterium; in [3]; with Escherichia coli; in the assay with Proteus mirabilis; in the assay with Salmonella) was inactive. Besides, the outcome with Pseudomonas aeruginosa and in the assay on Candida albicans was inactive. Moreover, the half-maximal inhibitory concentration (IC50) in the assay on HeLa, in the assay on HEp-2 and in the assay on Vero was more than 10 µg/mL each time.
Take `C=C(C)[C@@H]1CC[C@]2(CO)CC[C@]3(C)[C@H](C[C@@H](O)[C@@H]4[C@@]5(C)CC[C@@H](O)C(C)(C)[C@@H]5CC[C@]43C)[C@@H]12`: the outcome (in the assay with Staphylococcus aureus; in assay [1]; in assay [2]; with Enterococcus faecalis; in the assay on Bacillus subtilis; in the assay with Bacillus cereus) was inactive. For the same compound, the outcome (with Bacillus pumilus; in the assay with Priestia megaterium; in assay [3]; in the assay on Escherichia coli; in the assay with Proteus mirabilis; in the assay on Salmonella) was inactive. Moreover, the outcome with Pseudomonas aeruginosa and with Candida albicans was inactive. For the same compound, the IC50 with HeLa, with HEp-2 and in the assay on Vero was more than 10 µg/mL throughout.
Turning to `C=C(C)[C@@H]1CC[C@]2(CO)CC[C@]3(C)[C@@H](CC[C@@H]4[C@@]5(C)CCC(=O)C(C)(C)[C@@H]5[C@H](O)C[C@]43C)[C@@H]12`, the result (in the assay on Staphylococcus aureus; in assay [1]; in assay [2]; with Enterococcus faecalis; with Bacillus subtilis; with Bacillus cereus) was inactive. The outcome (in the assay on Bacillus pumilus; in the assay with Priestia megaterium; in [3]; in the assay on Escherichia coli; with Proteus mirabilis; in the assay on Salmonella) was inactive. Further, the result in the assay on Pseudomonas aeruginosa and with Candida albicans was inactive. The IC50 in the assay with HeLa, in the assay with HEp-2 and in the assay with Vero was more than 10 µg/mL throughout.
For `CC(=O)[C@@H]1CC[C@]2(CO)CC[C@]3(C)[C@@H](CC[C@@H]4[C@@]5(C)CC[C@H](O)C(C)(C)[C@@H]5CC[C@]43C)[C@@H]12` [MESSAGENIN], the outcome (in the assay with Staphylococcus aureus; in assay [1]; in [2]; in the assay with Enterococcus faecalis; in the assay with Bacillus subtilis; with Bacillus cereus) was inactive. The result (with Bacillus pumilus; in the assay on Priestia megaterium; in assay [3]; with Escherichia coli; with Proteus mirabilis; with Salmonella) was inactive. In addition, the result in the assay on Pseudomonas aeruginosa and in the assay with Candida albicans was inactive. The concentration for half-maximal inhibition (IC50) with HeLa, in the assay on HEp-2 and in the assay with Vero was more than 10 µg/mL in each case.
As to `C=C(C)[C@@H]1CC[C@]2(C)CC[C@]3(C)[C@H](CC[C@@H]4[C@@]5(C)CC[C@H](O)C(C)(C)[C@@H]5CC[C@]43C)[C@@H]12` [LUPEOL], the result (with Staphylococcus aureus; in assay [1]; in assay [2]; in the assay with Enterococcus faecalis; with Bacillus subtilis; in the assay on Bacillus cereus) was inactive. Moreover, the outcome (with Bacillus pumilus; in the assay with Priestia megaterium; in [3]; in the assay with Escherichia coli; with Proteus mirabilis; with Salmonella) was inactive. Also, the outcome in the assay on Pseudomonas aeruginosa and in the assay on Candida albicans was inactive. Also, the half-maximal inhibitory concentration (IC50) with HeLa, in the assay with HEp-2 and with Vero was more than 10 µg/mL throughout.
With `C=C(C)[C@@H]1CC[C@]2(CO)CC[C@]3(C)[C@H](CC[C@@H]4[C@@]5(C)CC[C@H](O)C(C)(C)[C@@H]5CC[C@]43C)[C@@H]12` [BETULIN], the result (in the assay on Staphylococcus aureus; in assay [1]; in assay [2]; in the assay on Enterococcus faecalis; in the assay with Bacillus subtilis; in the assay with Bacillus cereus) was inactive. In addition, the outcome (in the assay on Bacillus pumilus; in the assay on Priestia megaterium; in [3]; with Escherichia coli; in the assay on Proteus mirabilis; in the assay with Salmonella) was inactive. Besides, the outcome with Pseudomonas aeruginosa and with Candida albicans was inactive. Besides, the IC50 in the assay with HeLa, with HEp-2 and in the assay with Vero was more than 10 µg/mL each time.
Regarding `CC(C)[C@@H]1CC[C@]2(C)CC[C@]3(C)[C@@H](CC[C@@H]4[C@@]5(C)CC[C@H](OC(=O)/C=C/c6ccc(O)c(O)c6)C(C)(C)[C@@H]5CC[C@]43C)[C@@H]12`, the outcome (in the assay on Staphylococcus aureus; in [1]; in assay [2]; with Enterococcus faecalis; in the assay on Bacillus subtilis; in the assay on Bacillus cereus) was inactive. The outcome (in the assay with Bacillus pumilus; in the assay on Priestia megaterium; in assay [3]; in the assay with Escherichia coli; in the assay on Proteus mirabilis; in the assay with Salmonella) was inactive. The result in the assay with Pseudomonas aeruginosa and with Candida albicans was inactive. In addition, the IC50 in the assay with HeLa, in the assay on HEp-2 and with Vero was more than 10 µg/mL each time.
Take `C=C(C)[C@@H]1CC[C@]2(C)CC[C@]3(C)[C@@H](C[C@@H](O)[C@@H]4[C@@]5(C)[C@H](O)C[C@H](O)C(C)(C)[C@@H]5CC[C@]43C)[C@@H]12` [NEPETICIN]: the result (in the assay with Staphylococcus aureus; in assay [1]; in assay [2]; in the assay on Enterococcus faecalis; with Bacillus subtilis; with Bacillus cereus) was inactive. Further, the result (in the assay on Bacillus pumilus; with Priestia megaterium; in assay [3]; in the assay on Escherichia coli; in the assay on Proteus mirabilis; in the assay on Salmonella) was inactive. For the same compound, the outcome with Pseudomonas aeruginosa and with Candida albicans was inactive. Moreover, the IC50 in the assay on HeLa, in the assay with HEp-2 and in the assay with Vero was less than 10 µg/mL throughout.
For `C=C(C)[C@@H]1CC[C@]2(CO)CC[C@]3(C)[C@H](CC[C@@H]4[C@@]5(C)CC[C@H](OC(=O)/C=C/c6ccc(O)c(O)c6)C(C)(C)[C@@H]5CC[C@]43C)[C@@H]12`, the result (with Staphylococcus aureus; in [1]; in assay [2]; in the assay with Enterococcus faecalis; with Bacillus subtilis; with Bacillus cereus) was inactive. In addition, the result (in the assay with Bacillus pumilus; in the assay on Priestia megaterium; in assay [3]; with Escherichia coli; with Proteus mirabilis; in the assay on Salmonella) was inactive. Further, the result in the assay with Pseudomonas aeruginosa and in the assay on Candida albicans was inactive. Also, the 50% inhibitory concentration (IC50) in the assay on HeLa, in the assay with HEp-2 and with Vero was more than 10 µg/mL in each case.
